RAM network inh: yeast RAM network inhibition; actives 1.8% (n = 190,000); S. cerevisiae dse1pr::URA3 reporter, 5-FOA growth OD615, 2 d; analog-sensitive cbk1-as2 kinase mutant strain; inhibition, % at 50 µM;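 active = inhibition above a set limit, 3 SD over mean compound inhibition, cut at about 8.4% in these data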;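 also: inhibition rescues growth on 5-FOA so higher OD means more RAM inhibition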
WT yeast gro inh: growth inhibition of WT yeast, mitochondrial fusion screen. inhibition, % at 10 µM. mitochondrial fusion phenotypic screen, WT strain. actives 2.1% (n = 190,000); in the data active = inhibition above about 58%; tested in S. cerevisiae
Yeast growth inh: reduces growth of yeast BB579 in restrictive medium; S. cerevisiae BB579 growth, OD615, 48 h; inhibition, % at 10 µM; actives 0.51% (n = 140,000);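 active = inhibition above a set limit, 3 SD over the mean compound inhibition, cut at about 44% in these data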
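System: Saccharomyces cerevisiae DeaD strain BB579, replicative lifespan model yeast | Buffer or medium: Restrictive glucose-based CSMM-D medium | Times: 4 h preincubation and 48 h exposure at 30 °C | Detection: OD615 turbidity measurement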
Yeast life ext: yeast lifespan extension. S. cerevisiae growth with nicotinamide, OD615; deaD strain in restrictive glucose medium. inhibition of the nicotinamide effect, % at 10 µM. actives 0.68% (n = 130,000). AID 775;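 active = inhibition above a set limit, placed 3 SD over the median of all compounds, cut at about 26% in these data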
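assay system = DeaD-strain S. cerevisiae | measured by = absorbance at 615 nm | probe or stimulus = nicotinamide 1.5 mM | buffer or medium = CSMM-D glucose medium, restrictive | times = 48 h at 30 °C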
DAT uptake mod: human DAT dopamine uptake with cocaine, either direction. actives 1.3% (n = 110,000). AID 449768. LLC-PK1 hDAT cells, [14C]-dopamine uptake with cocaine IC80; actives deviate in either direction. B-score at 10 µM;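 active = Z score or B-score, a plate-position-corrected score, falls beyond the plate's 99.7% confidence bounds, in either direction; inactive = both scores lie inside the 99.7% bounds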
Target sequence (Q01959 whole entry, looked up): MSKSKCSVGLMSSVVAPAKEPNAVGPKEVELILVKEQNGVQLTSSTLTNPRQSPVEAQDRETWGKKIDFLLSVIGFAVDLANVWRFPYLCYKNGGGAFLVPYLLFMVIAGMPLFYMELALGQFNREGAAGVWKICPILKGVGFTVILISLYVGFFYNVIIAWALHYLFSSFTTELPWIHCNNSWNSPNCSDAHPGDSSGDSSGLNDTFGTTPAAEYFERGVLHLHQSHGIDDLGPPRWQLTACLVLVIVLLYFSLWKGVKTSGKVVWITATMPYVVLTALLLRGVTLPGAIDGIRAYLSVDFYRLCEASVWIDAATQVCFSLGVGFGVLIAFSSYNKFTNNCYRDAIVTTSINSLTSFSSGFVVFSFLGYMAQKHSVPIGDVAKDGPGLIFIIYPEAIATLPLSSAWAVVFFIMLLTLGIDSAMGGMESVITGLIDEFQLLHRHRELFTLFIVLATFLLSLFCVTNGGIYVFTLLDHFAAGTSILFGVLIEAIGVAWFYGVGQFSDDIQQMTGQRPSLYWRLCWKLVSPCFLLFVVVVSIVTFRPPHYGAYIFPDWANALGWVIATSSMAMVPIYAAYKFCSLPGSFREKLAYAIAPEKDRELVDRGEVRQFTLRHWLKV
Measles CPE: protection of cells from measles virus | Measles virus-infected cells, CPE protection, absorbance | actives 1.5% (n = 140,000) | protection (pct of control), % at 4 µM; in the data active = protection mostly above about 24%, no sharp cut-off; inactive = mostly below about 26%
Numbers stand for hits; - = inactive; . = no result shown. Most compounds without a hit are left out; they make up all but 6.1% or so of the library.

SMILES | RAM network inh | WT yeast gro inh | Yeast growth inh | Yeast life ext | DAT uptake mod | Measles CPE
CCOc1ccccc1CNC(=O)c1cc2oc3ccccc3c2n1C | - | - | - | - | - | 76.7
O=[N+]([O-])c1ccc(N2CCOCC2)cc1NC(c1ccccc1)c1ccccc1 | - | - | - | - | . | 45
Cc1cc(N/N=C/c2ccc([N+](=O)[O-])o2)nc2ccccc12 | - | - | . | . | . | .
CCOC(=O)N1CCN(C(=O)C2CCN(S(=O)(=O)CC)CC2)CC1 | - | - | - | - | - | -
CCn1ccnc1CN(C)Cc1cn(-c2cc(C)ccc2C)nc1-c1ccccc1 | - | 61.2 | . | . | . | .
CCOc1ccc(-c2cc(C(=O)NCC3CCCO3)c3ccccc3n2)cc1 (stereo not given) | - | - | - | - | . | -
CN1CCN(c2ccc(Cl)cc2NS(=O)(=O)c2ccccc2Cl)CC1 | - | . | - | - | - | -
Cc1cc(C)n(-c2n[nH]c(C)c2[N+](=O)[O-])n1 | - | - | . | . | . | .
CCOc1c2ccc(C(=O)NCc3ccc(C)cc3)cc2nn1CC | - | - | - | - | 3.2 | -
CCNC(=S)N/N=C/c1cccs1 | - | - | - | - | - | -
CC(=O)N1CCN(c2ccccc2NC(=O)Cc2ccc(Cl)cc2)CC1 | - | - | . | . | . | .
O=C(NCCN1CCCC1)c1ccc2c(=O)n(CCc3ccccc3)c(=O)[nH]c2c1 | - | - | - | - | -8.2 | -
Cn1c(N)c(C(=O)COC(=O)c2ncc(Cl)c(Cl)c2Cl)c(=O)n(C)c1=O | - | - | . | . | . | .
CSC1=N/C(=C\c2c(F)cccc2Cl)C(=O)S1 | - | - | - | 31.2 | . | -
Nc1nc(CSc2ccc(Cl)cc2)nc(N2CCCCC2)n1 | 9.0 | 74.5 | . | . | . | .
COc1ccc(N(CC(=O)Nc2cccc(N(C)S(C)(=O)=O)c2)S(C)(=O)=O)cc1OC | - | - | - | - | - | 42.6
CCOC(=O)COc1cc(=O)n(CC)c2ccccc12 | - | - | - | - | - | -
COc1ccc(NC(=O)C(NC(=O)c2ccc(=O)[nH]c2)c2ccc(C)cc2)cc1 (stereo not given) | - | - | - | - | . | 32.8
Cc1ccc(NC(=O)CSc2nnc(C3COc4ccccc4O3)o2)c(Cl)c1 (stereo not given) | - | - | . | . | . | .
O=P(Cc1ccccn1)(c1ccccc1)c1ccccc1 | - | - | - | - | - | -
CCn1c(C(=O)OC)cc2c1ccn2-c1ccc(F)cc1 | - | 76.5 | - | - | - | -
Cc1cc(NC(=O)COc2ccc(N(C)S(=O)(=O)c3ccccc3)cc2)no1 | - | - | - | - | - | 64.0
Cc1ccc(NC(=O)c2ccc(CSc3nnc(C)s3)cc2)cc1 | - | - | - | - | - | -
Nc1ncnc2c1ncn2[C@@H]1O[C@H](CO)[C@@H](O)[C@H]1O | - | - | - | - | - | 45
Cc1cccc(C2c3[nH]c4ccccc4c3CCN2C(=O)c2noc3c2CCCC3)n1 (stereo not given) | - | 60 | . | . | . | .
SMILES | RAM network inh | WT yeast gro inh | Yeast growth inh | Yeast life ext | DAT uptake mod | Measles CPE
CCOc1cc(-c2nc(C)c(C(C)=O)n2O)ccc1OCC(=O)Nc1cccc(C)c1 | - | 62.1 | . | . | . | .
CC(C)(C)c1ccc(S(=O)(=O)Nc2ccc3c(c2)COC3=O)cc1 | - | - | . | . | . | .
CCOC(=O)CNC(=S)N1CCn2c(nc3ccccc32)C1 | - | - | . | . | . | .
O=C(Cc1ccsc1)Nc1ccc(S(=O)(=O)C(F)F)cc1 | - | - | . | . | . | .
COc1ccc2nc(NC(=O)CN(c3ccc(C)cc3)S(=O)(=O)c3c(C)nn(C)c3C)sc2c1 | - | 69 | - | - | - | -
COc1cc(/C=c2\sc3nc(-c4ccncc4)nn3c2=O)ccc1OC(C)=O | - | - | - | 33 | . | -
COC(=O)c1cccc(NC(=O)CSc2nc3cccnc3n2C)c1 | - | - | - | - | - | 63
Cc1[nH]n(-c2ccccc2)c(=O)c1N=Nc1cccc(S(=O)(=O)N2CCOCC2)c1 | - | - | - | - | . | -
CCCn1c(C(C)NC(C)=O)nc2ccccc21 (stereo not given) | - | - | 43.7 | - | - | -
O=C(COc1ccc(Cl)cc1)Nc1cc(S(=O)(=O)N2CCCCC2)ccc1N1CCCCC1 | - | - | - | - | . | -
ONC(=Nc1ccc(Cl)cc1)c1ccccc1 | - | - | - | - | -9.7 | -
